Assay results as given in ChEMBL document CHEMBL1141612, “Glyconanobiotics: Novel carbohydrated nanoparticle antibiotics for MRSA and Bacillus anthracis” (2008).
Converted amounts (≈) assume the structure as drawn.

What was measured:
Format in all cases: functional
Bacillus anthracis = assay: Antibacterial activity against Bacillus anthracis after 24 hrs by broth dilution MIC assay
Procedure, shortened: (§1)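 Broth serial dilution. For nanoparticle emulsions, the drug content is assumed equal to the amount used in the polymerization, expressed as µg drug per mL of undiluted emulsion.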

Staphylococcus aureus [1] = assay: Antibacterial activity against methicillin-resistant Staphylococcus aureus ATCC 43300 after 24 hrs by broth dilution MIC assay; conditions: ATCC 43300, 24 h; procedure, shortened: as §1
Staphylococcus aureus [2] = assay: Antibacterial activity against Staphylococcus aureus ATCC 25923 after 24 hrs by broth dilution MIC assay; conditions: ATCC 25923, 24 h; procedure, shortened: as §1

Compound | MIC (Bacillus anthracis) [µg/mL] | MIC (Staphylococcus aureus [1]) [µg/mL] | MIC (Staphylococcus aureus [2]) [µg/mL]
C=CC(=O)O[C@@H]1[C@@H]2OC(C)(C)O[C@@H]2O[C@@H]1C(COC(C)=O)OC(=O)CCC(=O)N[C@@H]1C(=O)N2C1SC(C)(C)[C@@H]2C(=O)O (stereo partly specified) | > 256 | > 256 | > 256
C=CC(=O)O[C@@H]1[C@@H]2OC(C)(C)O[C@@H]2O[C@@H]1C(COC(C)=O)OC(=O)CCC(=O)N1CCN(c2cc3c(cc2F)c(=O)c(C(=O)O)cn3C2CC2)CC1 (stereo partly specified) [CIPROFLOXACIN ACRYLATE] | 16 (≈ 21.9 µM) | 32 (≈ 43.9 µM) | 32 (≈ 43.9 µM)
C=CC(=O)O[C@@H]1[C@H]2OC(C)(C)O[C@H]2O[C@@H]1C(COC(=O)CCC(=O)O[C@H]1C(=O)N(SC(C)CC)[C@H]1c1ccccc1Cl)OC(=O)CCC(=O)O[C@H]1C(=O)N(SC(C)CC)[C@H]1c1ccccc1Cl (stereo partly specified) [LACTAM MONOMER] | 64 (≈ 63.4 µM) | 128 (≈ 127 µM) | 128 (≈ 127 µM)
CC1(C)S[C@@H]2[C@H](NC(=O)Cc3ccccc3)C(=O)N2[C@H]1C(=O)O [PENICILLIN G] |  | 16 (≈ 47.8 µM) | 0.012 (≈ 0.0359 µM)
